Test results taken from ChEMBL document CHEMBL1127783, “Sugar-linked dithiocarbamates as modulators of metabolic and genotoxic properties of N-nitroso compounds” (J Med Chem, 1994).
Where “and” joins values, the source holds several entries; their conditions need not be identical. Equal values may be shown once.

Experiments:
Rattus norvegicus [1] = species on record: Rattus norvegicus; test: Tested in vitro for N-nitrosodimethylamine (NDMA) demethylase activity at 1 mM for 2 mM concentration of formaldehyde; format: functional
How it was run: (§1)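 Liver microsomal fraction from untreated male Sprague–Dawley rats with NADPH-generating system. NDMA substrate 0.1–1 mM; test compound 2–20 mM or DDTC 2 mM added. Formaldehyde and acetaldehyde formed measured as (2,4-dinitrophenyl)hydrazones. Mean ± SD of three separate experiments.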

Rattus norvegicus [2] = test: Tested for steady state volume of distribution (Vss) after intravenous bolus administration of 100 mg/kg in rat 2; format: ADME, organism-based; set-up: dose 100 mg/kg, route intravenous; settings: in vivo
How it was run: (§2)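 Rats (two per compound) were catheterised in the jugular vein under chloral hydrate. A 100 mg/kg iv bolus was given through the catheter, followed by a saline rinse. Serial blood samples (250–300 μL) were collected into heparinized tubes and centrifuged for plasma. Each rat's plasma concentration–time data were fitted by nonlinear regression to a compartment model to derive AUC, MRT, CL, Vss and phase half-lives. Body weight was recorded for each rat.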

Rattus norvegicus [3] = species on record: Rattus norvegicus; test: Tested in vitro for N-nitrosodimethylamine (NDMA) demethylase activity at 0.1 mM for 0 mM concentration of formaldehyde; format: functional; how it was run: as §1
Rattus norvegicus [4] = test: Tested for cumulative urinary excretion following intravenous bolus dose of 100 mg/kg in rat at 0-8 hr was recovered; format: functional, Urine
How it was run: (§3)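 Rats (five per group) were given a single 100 mg/kg dose ip or as an iv bolus. Each was housed alone in a metabolism cage, and urine was collected over 0–8 h and 8–24 h. Parent compound and the monosaccharide-linked metabolite in urine were quantified and reported as cumulative % of dose, mean ± SD.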

Rattus norvegicus [5] = species on record: Rattus norvegicus; test: Tested in vitro for N-nitrosodimethylamine (NDMA) demethylase activity at 0.1 mM for 2 mM concentration of acetaldehyde; format: functional; how it was run: as §1
Rattus norvegicus [6] = test: Tested ex vivo for analysis of DNA single-strand breaks in primary rat hepatocyte by oral treatment of NDEA during first gavage; format: functional
Rattus norvegicus [7] = species on record: Rattus norvegicus; test: Tested in vitro for N-nitrosodimethylamine (NDMA) demethylase activity at 2 mM for 2 mM concentration of formaldehyde; format: functional; how it was run: as §1
Rattus norvegicus [8] = species on record: Rattus norvegicus; test: Tested in vitro for N-nitrosodimethylamine (NDMA) demethylase activity at 0.5 mM for 2 mM concentration of acetaldehyde; format: functional; how it was run: as §1
Rattus norvegicus [9] = species on record: Rattus norvegicus; test: Tested in vitro for N-nitrosodimethylamine (NDMA) demethylase activity at 2 mM for 2 mM concentration of acetaldehyde; format: functional; how it was run: as §1
Rattus norvegicus [10] = species on record: Rattus norvegicus; test: Tested in vitro for N-nitrosodimethylamine (NDMA) demethylase activity at 0.1 mM for 2 mM concentration of formaldehyde; format: functional; how it was run: as §1
Rattus norvegicus [11] = test: Tested for cumulative urinary excretion following intravenous bolus dose of 100 mg/kg in rat at 8-24 h was recovered; format: functional, Urine; how it was run: as §3
Rattus norvegicus [12] = test: Tested ex vivo for analysis of DNA single-strand breaks in primary rat hepatocyte by oral treatment of NDEA during second gavage, 2 hr after first gavage.; format: functional
How it was run: (§4)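 Fasted rats given a first gavage of 0.5 mmol/kg test agent or saline, then NDEA (1.4 mg/kg) or saline by a second gavage 2 h later, both in 10 mL NaCl/kg. At 1 h after the second gavage, hepatocytes were isolated by two-step in situ perfusion under metophane anaesthesia. Alkaline filter elution: 1.5 × 10⁶ cells/filter, lysis at pH 10 with SDS/proteinase K, ten elution fractions, DNA measured by Hoechst 33258 fluorescence. Readout is control minus treated % DNA retained on filter; n = 6.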

Rattus norvegicus [13] = test: Tested ex vivo for analysis of DNA single-strand breaks in primary rat hepatocyte by oral treatment of NaCl during first gavage; format: functional; how it was run: as §4
Rattus norvegicus [14] = test: Tested for area under the curve (AUC) after intravenous bolus administration of 100 mg/kg in rat 2; format: ADME, organism-based; set-up: dose 100 mg/kg, route intravenous; settings: in vivo; how it was run: as §2
[15] = Tested for half -life alpha after intravenous bolus administration of 100 mg/kg in rat 2; format: ADME, organism-based; set-up: dose 100 mg/kg, route intravenous; settings: in vivo, read-out: T1/2 alpha; how it was run: as §2
Rattus norvegicus [16] = test: Tested for body weight after intravenous bolus administration of 100 mg/kg in rat 2; format: ADME, organism-based; set-up: dose 100 mg/kg, route intravenous; settings: in vivo; how it was run: as §2
Rattus norvegicus [17] = species on record: Rattus norvegicus; test: Tested in vitro for N-nitrosodimethylamine (NDMA) demethylase activity at 2 mM for 5 mM concentration of acetaldehyde; format: functional; how it was run: as §1
Rattus norvegicus [18] = test: Tested for cumulative urinary excretion following intraperitoneal dose of 100 mg/kg in rat at 0-8 hr was recovered; format: functional, Urine; how it was run: as §3
Rattus norvegicus [19] = test: Tested for total body clearance (CL) after intravenous bolus administration of 100 mg/kg in rat 1; format: ADME, organism-based; set-up: dose 100 mg/kg, route intravenous; settings: in vivo; how it was run: as §2
Rattus norvegicus [20] = test: Tested for cumulative urinary excretion following intraperitoneal dose of 100 mg/kg in rat at 8-24 h; format: functional, Urine; how it was run: as §3
Rattus norvegicus [21] = test: Tested for mean residence time (MRT) after intravenous bolus administration of 100 mg/kg in rat 1; format: ADME, organism-based; set-up: dose 100 mg/kg, route intravenous; settings: in vivo; how it was run: as §2
[22] = Tested for half -life alpha after intravenous bolus administration of 100 mg/kg in rat 1; format: ADME, organism-based; set-up: dose 100 mg/kg, route intravenous; settings: in vivo, read-out: T1/2 alpha; how it was run: as §2
[23] = Tested for half life beta after intravenous bolus administration of 100 mg/kg in rat 2; format: ADME, organism-based; set-up: dose 100 mg/kg, route intravenous; settings: in vivo, read-out: T1/2 beta; how it was run: as §2
Rattus norvegicus [24] = species on record: Rattus norvegicus; test: Tested in vitro for N-nitrosodimethylamine (NDMA) demethylase activity at 2 mM for 0 mM concentration of formaldehyde; format: functional; how it was run: as §1
Rattus norvegicus [25] = species on record: Rattus norvegicus; test: Tested in vitro for N-nitrosodimethylamine (NDMA) demethylase activity at 1 mM for 2 mM concentration of acetaldehyde; format: functional; how it was run: as §1
Rattus norvegicus [26] = test: Tested for mean residence time (MRT) after intravenous bolus administration of 100 mg/kg in rat 2; format: ADME, organism-based; set-up: dose 100 mg/kg, route intravenous; settings: in vivo; how it was run: as §2
Rattus norvegicus [27] = test: Tested for cumulative urinary excretion following intravenous bolus dose of 100 mg/kg in rat at 8-24 h; format: functional, Urine; how it was run: as §3
[28] = Tested for half life gamma after intravenous bolus administration of 100 mg/kg in rat 2; format: ADME, organism-based; set-up: dose 100 mg/kg, route intravenous; settings: in vivo, read-out: T1/2 gamma; how it was run: as §2
Rattus norvegicus [29] = species on record: Rattus norvegicus; test: Tested in vitro for N-nitrosodimethylamine (NDMA) demethylase activity at 0.1 mM for 0 mM concentration of acetaldehyde; format: functional; how it was run: as §1
[30] = Tested for the half life period in phosphate buffer at pH of 7.4; Stable; format: ADME; settings: pH 7.4
Rattus norvegicus [31] = species on record: Rattus norvegicus; test: Tested in vitro for N-nitrosodimethylamine (NDMA) demethylase activity at 0.5 mM for 2 mM concentration of formaldehyde; format: functional; how it was run: as §1
Rattus norvegicus [32] = test: Tested for cumulative urinary excretion following intravenous bolus dose of 100 mg/kg in rat at 0-8 h; format: functional, Urine; how it was run: as §3
Rattus norvegicus [33] = test: Tested for half life beta after intravenous bolus administration of 100 mg/kg in rat 1; format: ADME, organism-based; set-up: dose 100 mg/kg, route intravenous; settings: in vivo; how it was run: as §2
Rattus norvegicus [34] = test: Tested for body weight after intravenous bolus administration of 100 mg/kg in rat 1; format: ADME, organism-based; set-up: dose 100 mg/kg, route intravenous; settings: in vivo; how it was run: as §2
[35] = Tested for half life gamma after intravenous bolus administration of 100 mg/kg in rat 1; format: ADME, organism-based; set-up: dose 100 mg/kg, route intravenous; settings: in vivo, read-out: T1/2 gamma; how it was run: as §2
[36] = Tested for the half life period in beta glucosidase at pH of 7.4; 6-12 days; format: ADME; settings: pH 7.4
Rattus norvegicus [37] = species on record: Rattus norvegicus; test: Tested in vitro for N-nitrosodimethylamine (NDMA) demethylase activity at 2 mM for 5 mM concentration of formaldehyde; format: functional; how it was run: as §1
Rattus norvegicus [38] = test: Tested for total body clearance (CL) after intravenous bolus administration of 100 mg/kg in rat 2; format: ADME, organism-based; set-up: dose 100 mg/kg, route intravenous; settings: in vivo; how it was run: as §2
Rattus norvegicus [39] = species on record: Rattus norvegicus; test: Tested in vitro for N-nitrosodimethylamine (NDMA) demethylase activity at 2 mM for 20 mM concentration of formaldehyde; format: functional; how it was run: as §1
Rattus norvegicus [40] = test: Tested for area under the curve (AUC) after intravenous bolus administration of 100 mg/kg in rat 1; format: ADME, organism-based; set-up: dose 100 mg/kg, route intravenous; settings: in vivo; how it was run: as §2
[41] = Tested for the half life period in alpha glucosidase at pH of 7.4; 9-18 days; format: ADME; settings: pH 7.4
Rattus norvegicus [42] = test: Tested for steady state volume of distribution (Vss) after intravenous bolus administration of 100 mg/kg in rat 1; format: ADME, organism-based; set-up: dose 100 mg/kg, route intravenous; settings: in vivo; how it was run: as §2
Rattus norvegicus [43] = test: Tested ex vivo for analysis of DNA single-strand breaks in primary rat hepatocyte by oral treatment of NaCl during second gavage, 2 hr after first gavage.; format: functional; how it was run: as §4
Rattus norvegicus [44] = species on record: Rattus norvegicus; test: Tested in vitro for N-nitrosodimethylamine (NDMA) demethylase activity at 2 mM for 0 mM concentration of acetaldehyde; format: functional; how it was run: as §1
Rattus norvegicus [45] = test: Tested for cumulative urinary excretion following intraperitoneal dose of 100 mg/kg in rat at 8-24 hr was recovered; format: functional, Urine; how it was run: as §3
Rattus norvegicus [46] = test: Tested for cumulative urinary excretion following intraperitoneal dose of 100 mg/kg in rat at 0-8 h; format: functional, Urine; how it was run: as §3

SMILES: CCN(CC)C(=S)SC1OC(CO)C(O)C(O)C1O (stereo not given)
- Formaldehyde (Rattus norvegicus [1]): 6.2 nM (mg of protein)-1
- Vss (Rattus norvegicus [2]): 0.1848 L/kg
- Formaldehyde (Rattus norvegicus [3]): 4.6 nM (mg of protein)-1
- Excretion (Rattus norvegicus [4]): 13.1 % of dose
- Acetaldehyde (Rattus norvegicus [5]): 10.9 nM (mg of protein)-1
- DNA on filter (Rattus norvegicus [6]): 74
- Viability (Rattus norvegicus [6]): 92%
- Formaldehyde (Rattus norvegicus [7]): 14.7 nM (mg of protein)-1
- Acetaldehyde (Rattus norvegicus [8]): 8.5 nM (mg of protein)-1
- Acetaldehyde (Rattus norvegicus [9]): 13.8 nM (mg of protein)-1 and 31.5 nM (mg of protein)-1
- Formaldehyde (Rattus norvegicus [10]): 1.2 nM (mg of protein)-1
- Excretion (Rattus norvegicus [11]): 1.2 % of dose
- DNA on filter (Rattus norvegicus [12]): 77
- Viability (Rattus norvegicus [12]): 106%
- DNA on filter (Rattus norvegicus [13]): 60
- Viability (Rattus norvegicus [13]): 82%
- AUC (Rattus norvegicus [14]): 11.4 uM min l-1
- half-life [15]: 5.2 min
- Body weight (Rattus norvegicus [16]): 150 g
- Acetaldehyde (Rattus norvegicus [17]): 25.9 nM (mg of protein)-1
- Excretion (Rattus norvegicus [18]): 21 % of dose
- Clearance (Rattus norvegicus [19]): 25.5 mL/min/kg
- Excretion (Rattus norvegicus [20]): 2.2 % of dose
- MRT (Rattus norvegicus [21]): 59.8 min
- half-life [22]: 3.7 min
- half-life [23]: 23.6 min
- Formaldehyde (Rattus norvegicus [24]): 15 nM (mg of protein)-1
- Acetaldehyde (Rattus norvegicus [25]): 4.3 nM (mg of protein)-1
- MRT (Rattus norvegicus [26]): 43.8 min
- Excretion (Rattus norvegicus [27]): 1.5 % of dose
- half-life [28]: 129 min
- Acetaldehyde (Rattus norvegicus [29]): 0 nM (mg of protein)-1
- T1/2 [30]: Stable
- Formaldehyde (Rattus norvegicus [31]): 9 nM (mg of protein)-1
- Excretion (Rattus norvegicus [32]): 34.5 % of dose
- T1/2 beta (Rattus norvegicus [33]): 19.3 min
- Body weight (Rattus norvegicus [34]): 140 g
- half-life [35]: 88.8 min
- half-life [36]: 144 h
- Formaldehyde (Rattus norvegicus [37]): 11.9 nM (mg of protein)-1
- Clearance (Rattus norvegicus [38]): 42.1 mL/min/kg
- Formaldehyde (Rattus norvegicus [39]): 1.5 nM (mg of protein)-1
- AUC (Rattus norvegicus [40]): 17.6 uM min l-1
- half-life [41]: 216 h
- Vss (Rattus norvegicus [42]): 0.1526 L/kg
- DNA on filter (Rattus norvegicus [43]): 58
- Viability (Rattus norvegicus [43]): 100%
- Acetaldehyde (Rattus norvegicus [44]): 0 nM (mg of protein)-1
- Excretion (Rattus norvegicus [45]): 1 % of dose
- Excretion (Rattus norvegicus [46]): 31.2 % of dose
